Test results published in ChEMBL document CHEMBL1121610, “Plant antitumor agents. 18. Synthesis and biological activity of camptothecin analogues” (J Med Chem, 1980).
≈ marks a conversion by molar mass, not a printed value. Calls of active or inactive are those of the source. The rule behind the calls is not given here.

Tests used:
[1] = In vitro cytotoxicity of compound was tested against 9KB cells.; type: functional; conditions: Homo sapiens, read-out: ED50 (the source's name)
How it was run: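 Cytotoxicity against KB (9KB) cells was run in vitro at Research Triangle Institute under standard protocols. Potency is expressed as ED50 in μg/mL.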

P388 [2] = assay: Lowest toxicity was observed at this dose against P-388 leukemia cells; type: functional, Mus musculus
How it was run: (§1)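 In vivo P-388 lymphocytic leukemia (PS) assay run by National Cancer Institute contractors under standard protocols. Compounds were dosed over a range in mg/kg, and activity is reported as % T/C (treated vs control). The optimal dose and the lowest toxic dose were taken from the dose series, and a therapeutic index was tabulated from them.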

P388 [3] = assay: This is the dose at which optimal activity was observed against P-388 leukemia cells; type: functional, Mus musculus; how it was run: as §1
P388 [4] = assay: Antileukemic activity against P-388 leukemia cells was measured at given dose range; type: functional, Mus musculus; how it was run: as §1
[5] = Therapeutic index was measured on P-388 leukemia cells.; conditions: mouse, read-out: Therapeutic index; how it was run: as §1
Mus musculus [6] = assay: Optimal activity expressed as percentage treated to that of control was measured in vivo against P-388 leukemia cells; type: functional; how it was run: as §1
[7] = Therapeutic index was measured on P-388 leukemia cells; conditions: mouse, read-out: Therapeutic index; how it was run: as §1
[8] = Therapeutic index was measured on P-388 leukemia cells against P-388 leukemia cells; type: organism-based; conditions: mouse, read-out: Therapeutic index; how it was run: as §1
Mus musculus [9] = assay: Optimal activity expressed as percentage treated to that of control was measured in vivo against P-388 leukemia cells; NA means inactive; type: functional, organism-based; how it was run: as §1

| Structure (SMILES) | EC50 [1] | Dose (P388 [2]) | Dose (P388 [3]) | Dose range (P388 [4]) | selectivity ratio [5] | T/C (Mus musculus [6]) | selectivity ratio [7] | selectivity ratio [8] | T/C (Mus musculus [9]) |
| --- | --- | --- | --- | --- | --- | --- | --- | --- | --- |
| COCCC1(O)C(=O)OCc2c1cc1n(c2=O)Cc2cc3ccccc3nc2-1 (stereo unspecified) | 0.2 µg/mL (≈ 0.529 µM) | 8 mg/kg | 4 mg/kg | 8 mg/kg | 2 | 160% |  |  |  |
| CC[C@@]1(O)C(=O)OCc2c1cc1n(c2=O)Cc2cc3ccccc3nc2-1 [CAMPTOTHECIN] |  | 8 mg/kg | 4 mg/kg | 8 mg/kg |  | 197% | 8 |  |  |
| CCC1(O)C(=O)OCc2c1cc1n(c2=O)Cc2cc3ccccc3nc2-1 (stereo unspecified) | 0.1 µg/mL (≈ 0.287 µM) | 16 mg/kg | 8 mg/kg | 16 mg/kg | 8 | 222% |  |  |  |
| CC[C@@]1(O)C(=O)OCc2c1cc1n(c2=O)Cc2cc3cc(OC)ccc3nc2-1 | 0.02 µg/mL (≈ 0.0529 µM) | 1 mg/kg | 0.5 mg/kg | 4 mg/kg | 1 | 145% |  |  |  |
| CCN(CC)CCOc1ccc2nc3c(cc2c1)Cn1c-3cc2c(c1=O)COC(=O)[C@]2(O)CC.Cl | > 1 µg/mL |  | 32 mg/kg | 32 mg/kg |  | 234% |  | 16 |  |
| CC[C@@]1(O)C(=O)OCc2c1cc1n(c2=O)Cc2cc3cc(O)ccc3nc2-1 [HYDROXYCAMPTOTHECIN] | 0.02 µg/mL (≈ 0.0549 µM) | 8 mg/kg | 4 mg/kg | 8 mg/kg | 8 | 314% |  |  |  |
| CC[C@@](O)(C(=O)[O-])c1cc2n(c(=O)c1CO)Cc1cc3ccccc3nc1-2.[Na+] |  | 80 mg/kg | 40 mg/kg | 8 mg/kg | 4 | 212% |  |  |  |
| CCC1(O)C(=O)OCc2c1cc1n(c2=O)Cc2cc3cc4ccccc4cc3nc2-1 (stereo unspecified) | 0.2 µg/mL (≈ 0.502 µM) |  | 16 mg/kg | 32 mg/kg |  | 198% |  | 4 |  |
| CC[C@@]1(O)C(=O)OCc2c1cc1n(c2=O)Cc2cc3cc(OCC(=O)[O-])ccc3nc2-1.[Na+] | > 1 µg/mL |  |  | 32 mg/kg |  |  |  |  | inactive |
| CCCC1(O)C(=O)OCc2c1cc1n(c2=O)Cc2cc3cccnc3nc2-1 (stereo unspecified) |  |  | 32 mg/kg | 32 mg/kg |  | 175% |  | 2 |  |
